Reference: ChEMBL document CHEMBL5096187, “Efficient Synthesis and Bioevaluation of Novel Dual Tubulin/Histone Deacetylase 3 Inhibitors as Potential Anticancer Agents” (J Med Chem, 2021)

Molecular target: T1, Protein deacetylase HDAC6 (Homo sapiens, UniProt Q9UBN7)
T1 sequence (Q9UBN7 whole entry): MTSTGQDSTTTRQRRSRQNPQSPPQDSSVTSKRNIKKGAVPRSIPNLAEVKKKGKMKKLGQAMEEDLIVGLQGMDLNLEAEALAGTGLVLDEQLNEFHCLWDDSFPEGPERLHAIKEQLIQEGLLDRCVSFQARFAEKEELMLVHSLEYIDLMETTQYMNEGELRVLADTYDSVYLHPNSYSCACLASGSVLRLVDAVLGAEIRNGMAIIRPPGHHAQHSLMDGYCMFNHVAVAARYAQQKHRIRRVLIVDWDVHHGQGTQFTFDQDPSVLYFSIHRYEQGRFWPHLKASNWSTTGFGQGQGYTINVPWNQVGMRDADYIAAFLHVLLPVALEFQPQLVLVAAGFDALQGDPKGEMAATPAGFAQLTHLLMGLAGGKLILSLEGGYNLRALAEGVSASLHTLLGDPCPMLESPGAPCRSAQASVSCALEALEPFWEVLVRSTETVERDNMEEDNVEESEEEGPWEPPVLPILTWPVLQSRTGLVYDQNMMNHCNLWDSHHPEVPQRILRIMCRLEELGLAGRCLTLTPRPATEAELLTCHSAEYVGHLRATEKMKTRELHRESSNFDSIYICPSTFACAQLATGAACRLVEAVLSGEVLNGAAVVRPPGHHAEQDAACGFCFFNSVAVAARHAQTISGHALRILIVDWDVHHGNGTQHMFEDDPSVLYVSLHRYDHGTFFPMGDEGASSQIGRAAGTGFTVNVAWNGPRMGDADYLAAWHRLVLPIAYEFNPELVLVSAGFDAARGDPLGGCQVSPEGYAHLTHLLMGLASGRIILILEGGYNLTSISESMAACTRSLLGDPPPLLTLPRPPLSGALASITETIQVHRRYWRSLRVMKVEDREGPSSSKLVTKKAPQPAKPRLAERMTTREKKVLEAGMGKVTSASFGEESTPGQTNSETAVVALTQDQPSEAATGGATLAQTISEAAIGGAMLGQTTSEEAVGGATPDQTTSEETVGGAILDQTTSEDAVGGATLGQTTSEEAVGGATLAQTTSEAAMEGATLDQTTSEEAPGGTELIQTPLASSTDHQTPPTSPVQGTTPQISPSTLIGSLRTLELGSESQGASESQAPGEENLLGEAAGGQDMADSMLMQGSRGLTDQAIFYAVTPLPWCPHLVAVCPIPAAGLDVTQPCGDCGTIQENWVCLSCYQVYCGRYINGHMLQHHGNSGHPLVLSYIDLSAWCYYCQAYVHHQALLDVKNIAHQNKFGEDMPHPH
Experiment: Inhibition of full length N-terminal GST-tagged human recombinant HDAC6 (1 to 1215 residues) expressed in Baculovirus infected Sf9 cells using Ac-Leu-Gly-Lys (Ac)-AMC as substrate pretreated for 5 mins followed by substrate addition and measured after 30 mins
Outline: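 HDAC6 at 15 ng/well in Tris buffer pH 8.0 with MgCl2, BSA, NaCl and KCl. Ten 3-fold dilutions preincubated 5 min at room temperature, then 10 μM Ac-Leu-Gly-Lys(Ac)-AMC for 30 min at 37 °C. IC50 by normalized dose–response nonlinear fit; performed at least three times.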

- IC50: 31 µM
Compound: COc1cc(C(=O)c2csc(-c3ccc(NC(=O)CCCC(=O)Nc4ccccc4N)cc3)n2)cc(OC)c1OC
